Results published in ChEMBL document CHEMBL1122985, “Synthesis and evaluation of N,N'-bis(arylsulfonyl)hydrazines as antineoplastic agents” (1985).

Tests used:
Assay type in all cases: functional
Mus musculus [1] = test: Percent change in the weight after administering a dose of 100 mg/kg to mice bearing L1210 leukemia
Procedure, shortened: (§1)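 L1210 ascites cells were propagated in CDF₁ mice and 0.1 mL of a suspension at 10⁶ cells/mL in isotonic saline was implanted ip. Compound was given ip once daily for 6 consecutive days starting 24 h after implantation, as a fine suspension in Tween 80/saline (0.5 mL). Groups of five were used, with vehicle controls. The read-out was average body-weight change from onset to end of therapy.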

Mus musculus [2] = test: Percent change in the weight after administering a dose of 150 mg/kg to mice bearing L1210 leukemia; procedure, shortened: as §1
Mus musculus [3] = test: Percent change in the weight after administering a dose of 50 mg/kg to mice bearing L1210 leukemia; procedure, shortened: as §1
Mus musculus [4] = test: Average survival time of control mice bearing L1210 leukemia at a dose 50 mg/kg
Procedure, shortened: (§2)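 L1210 ascites cells passaged in CDF1 mice, taken from 7-day donors, spun, diluted 10-fold in isotonic saline and set to 10^6 cells/mL by Coulter count; 0.1 mL given ip. Compound suspended in 2–3 drops 20% aqueous Tween 80 plus isotonic saline, 0.5 mL ip once daily for 6 days from 24 h after implant. Groups of five; vehicle-injected controls. %T/C = treated/control mean survival ×100.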

Mus musculus [5] = test: Average survival time of treated mice bearing the L1210 leukemia at a dose 100 mg/kg; procedure, shortened: as §2
Mus musculus [6] = test: Average survival time of treated mice bearing the L1210 leukemia at a dose 150 mg/kg; procedure, shortened: as §2
Mus musculus [7] = test: Average survival time of treated mice bearing the L1210 leukemia at a dose 50 mg/kg; procedure, shortened: as §2
Mus musculus [8] = test: Percentage of average survival time of control/treated mice bearing the L1210 leukemia at a dose 100 mg/kg; procedure, shortened: as §2
Mus musculus [9] = test: Percentage of average survival time of control/treated mice bearing the L1210 leukemia at a dose 150 mg/kg; procedure, shortened: as §2
Mus musculus [10] = test: Percentage of average survival time of control/treated mice bearing the L1210 leukemia at a dose 50 mg/kg; procedure, shortened: as §2
Mus musculus [11] = test: Average survival time of mice bearing L1210 leukemia at a dose 50 mg/kg; procedure, shortened: as §2
Mus musculus [12] = test: Percentage of average survival time of control/treated mice bearing sarcoma 180 at a dose 50 mg/kg
Mus musculus [13] = test: Percentage of average survival time of control/treated mice bearing sarcoma 180 at a dose 100 mg/kg
Mus musculus [14] = test: Percentage of average survival time of control/treated mice bearing P388 leukemia at a dose 150 mg/kg

SMILES	Average weight change (Mus musculus [1]) [%]	Average weight change (Mus musculus [2]) [%]	Average weight change (Mus musculus [3]) [%]	Survival time (Mus musculus [4]) [days]	Survival time (Mus musculus [5]) [days]	Survival time (Mus musculus [6]) [days]	Survival time (Mus musculus [7]) [days]	T/C (Mus musculus [8]) [%]	T/C (Mus musculus [9]) [%]	T/C (Mus musculus [10]) [%]	Survival time (Mus musculus [11]) [days]	T/C (Mus musculus [12]) [%]	T/C (Mus musculus [13]) [%]	T/C (Mus musculus [14]) [%]
CN(NC(=O)c1ccccc1)C(=O)c1ccccc1	-2	-2	2.5	9.5	9.2	9.2	9.2	97	97	97				
Cc1ccc(S(=O)(=O)NN(C)S(=O)(=O)c2ccc(C)cc2)cc1	0.8		3.7	9.5							14	197		
CN(NS(=O)(=O)c1ccc(Cl)cc1)S(=O)(=O)c1ccc(Cl)cc1	1.3	6.9	4	9.5			11.4	124		120				
CN(NS(=O)(=O)c1ccc2ccccc2c1)S(=O)(=O)c1ccc2ccccc2c1	-3.3	4.1	3	9		9								
O=S(=O)(NNS(=O)(=O)c1ccccc1)c1ccccc1	5.8	0.8	-0.3	9.5	9.2	9.6	9.2	97	101	97				
CN(NS(=O)(=O)c1ccccc1)S(=O)(=O)c1ccccc1	-5.2	-13.5	-4.8	9		9.4							203	
COc1ccc(S(=O)(=O)NN(C)S(=O)(=O)c2ccc(OC)cc2)cc1	-1.6	4.1	1.9	9										136
